Consider 23 compounds from ChEMBL document CHEMBL1158608, “Hit-to-lead optimization of disubstituted oxadiazoles and tetrazoles as mGluR5 NAMs” (Bioorg Med Chem Lett, 2010).

The Ki is a dissociation constant, usually derived from enzyme kinetics or from competition with a known ligand. A low value points to higher affinity. As usually defined, the IC50 is the concentration that inhibits the measured activity by half.

Test [1] deals with T1, Metabotropic glutamate receptor 5 (Rattus norvegicus, UniProt P31424). Description: Displacement of [3H]-M-MPEP from mGluR5 in rat cerebrocortical membranes. The class given is cell membranes, Membrane. The gist of the method:
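Displacement run in duplicate or triplicate, with curves of at least six concentrations. IC50 was converted to Ki by Cheng-Prusoff, using Kd from a Scatchard plot.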
A general note: Displacement assays read how much labelled ligand stays bound in the presence of the test substance.

Test [2] has as its target T1, Metabotropic glutamate receptor 5. Description: Allosteric modulation of mGluR5 in E17 rat neuronal cultures assessed as inhibition of (S)-3,5-dihydroxyphenylglycine-induced calcium level. It counts as functional. The method in brief:
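Primary neocortical cultures from E17 rat embryos, grown at least 5 days, then loaded with the Ca2+ dye fluo-4/AM. Baseline and agonist-evoked fluorescence signals were recorded on a plate reader fluorometer.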

Test [3] has as its target Metabotropic glutamate receptor 5 (Homo sapiens, UniProt P41594). Description: Binding affinity to human mGluR5. The gist of the method: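 Run in duplicate or triplicate, with concentration-displacement curves of at least six concentrations giving IC50. Ki derived by Cheng-Prusoff, using the radioligand Kd determined from a Scatchard plot.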

Molecules are shown by their SMILES.

T1 sequence (P31424 whole entry): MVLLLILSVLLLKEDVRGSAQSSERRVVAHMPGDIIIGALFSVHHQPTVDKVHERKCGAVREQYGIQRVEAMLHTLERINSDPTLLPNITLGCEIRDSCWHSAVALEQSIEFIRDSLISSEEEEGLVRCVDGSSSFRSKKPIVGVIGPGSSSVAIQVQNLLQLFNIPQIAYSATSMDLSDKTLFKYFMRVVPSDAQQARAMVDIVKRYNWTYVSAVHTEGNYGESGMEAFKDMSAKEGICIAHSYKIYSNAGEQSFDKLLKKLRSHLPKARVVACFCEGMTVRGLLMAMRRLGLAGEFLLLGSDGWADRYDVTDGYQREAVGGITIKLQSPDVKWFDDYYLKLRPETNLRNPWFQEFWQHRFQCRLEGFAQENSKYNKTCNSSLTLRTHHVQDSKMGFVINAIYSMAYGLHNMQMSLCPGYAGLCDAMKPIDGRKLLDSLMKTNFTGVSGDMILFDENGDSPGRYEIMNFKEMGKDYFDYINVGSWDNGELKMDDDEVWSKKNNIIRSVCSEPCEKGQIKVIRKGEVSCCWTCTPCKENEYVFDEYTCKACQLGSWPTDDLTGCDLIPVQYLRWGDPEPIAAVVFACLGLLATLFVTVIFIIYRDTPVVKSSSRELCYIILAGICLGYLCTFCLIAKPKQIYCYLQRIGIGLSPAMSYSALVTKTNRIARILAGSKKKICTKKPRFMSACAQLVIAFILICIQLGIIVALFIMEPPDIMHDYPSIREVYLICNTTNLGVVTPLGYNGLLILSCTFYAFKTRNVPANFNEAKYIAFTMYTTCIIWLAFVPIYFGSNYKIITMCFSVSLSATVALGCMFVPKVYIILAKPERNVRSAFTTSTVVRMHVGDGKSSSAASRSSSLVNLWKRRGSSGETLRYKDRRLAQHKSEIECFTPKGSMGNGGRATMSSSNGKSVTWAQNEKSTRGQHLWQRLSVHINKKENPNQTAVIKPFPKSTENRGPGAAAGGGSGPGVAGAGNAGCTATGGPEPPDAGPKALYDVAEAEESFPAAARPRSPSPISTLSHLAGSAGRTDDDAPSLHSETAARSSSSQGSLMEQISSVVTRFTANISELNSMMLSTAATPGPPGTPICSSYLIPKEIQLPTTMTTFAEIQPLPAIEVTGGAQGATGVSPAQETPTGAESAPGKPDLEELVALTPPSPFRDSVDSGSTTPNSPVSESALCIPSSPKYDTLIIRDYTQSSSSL
Metabotropic glutamate receptor 5 (Homo sapiens, UniProt P41594), sequence (P41594 whole entry): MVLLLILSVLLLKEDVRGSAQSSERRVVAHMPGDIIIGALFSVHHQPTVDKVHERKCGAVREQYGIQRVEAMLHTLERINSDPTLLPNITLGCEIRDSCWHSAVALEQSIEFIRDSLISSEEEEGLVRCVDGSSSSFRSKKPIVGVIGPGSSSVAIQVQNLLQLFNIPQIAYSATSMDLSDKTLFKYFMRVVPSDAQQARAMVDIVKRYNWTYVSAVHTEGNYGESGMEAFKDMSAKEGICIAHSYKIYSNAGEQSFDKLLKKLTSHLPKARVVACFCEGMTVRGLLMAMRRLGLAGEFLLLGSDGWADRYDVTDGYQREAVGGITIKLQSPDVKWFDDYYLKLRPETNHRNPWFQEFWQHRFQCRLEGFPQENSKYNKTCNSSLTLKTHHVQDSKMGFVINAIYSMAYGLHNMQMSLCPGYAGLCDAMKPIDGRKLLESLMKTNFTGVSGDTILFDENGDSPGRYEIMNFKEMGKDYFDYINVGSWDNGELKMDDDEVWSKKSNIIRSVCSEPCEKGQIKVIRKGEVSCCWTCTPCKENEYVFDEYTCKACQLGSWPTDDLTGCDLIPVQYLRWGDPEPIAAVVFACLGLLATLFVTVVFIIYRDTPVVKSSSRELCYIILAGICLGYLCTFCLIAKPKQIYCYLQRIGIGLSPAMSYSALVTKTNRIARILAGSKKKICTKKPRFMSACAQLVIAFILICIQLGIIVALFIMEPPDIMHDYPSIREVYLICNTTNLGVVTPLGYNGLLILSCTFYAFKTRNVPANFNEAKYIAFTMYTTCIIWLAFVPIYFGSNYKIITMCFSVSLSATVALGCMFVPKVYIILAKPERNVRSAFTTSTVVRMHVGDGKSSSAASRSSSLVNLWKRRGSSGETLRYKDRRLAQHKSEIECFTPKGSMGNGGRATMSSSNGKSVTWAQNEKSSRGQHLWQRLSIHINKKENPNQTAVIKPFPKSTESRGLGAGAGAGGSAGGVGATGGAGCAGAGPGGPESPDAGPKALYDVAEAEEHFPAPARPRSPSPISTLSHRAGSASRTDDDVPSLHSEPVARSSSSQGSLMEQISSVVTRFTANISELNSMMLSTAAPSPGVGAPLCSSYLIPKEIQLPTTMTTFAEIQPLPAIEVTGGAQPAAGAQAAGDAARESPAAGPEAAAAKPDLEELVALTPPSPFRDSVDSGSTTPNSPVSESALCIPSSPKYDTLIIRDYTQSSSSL

Compound `O=C(C1CCC1)N1CCCC[C@@H]1c1nnn(-c2cccc(Cl)c2)n1` had an inhibition constant Ki in test [1] of 57.5 nM.
Turning to `O=C(C1CCC1)N1CCCC[C@H]1c1nnn(-c2cccc(Cl)c2)n1`, in test [1], the Ki was 741 nM. Against the preceding compound, the Ki is about 13-fold higher.
Consider `N#Cc1cccc(-c2noc(C3CCCCN3C(=O)c3cccs3)n2)c1` (racemic), for which the half-maximal inhibitory concentration (IC50) in test [2] was 1740 nM. The compound also showed an inhibition constant (Ki) in test [1] of 200 nM.
On the same counts, the results for `COc1cccc(-c2noc(C3CCCCN3C(=O)C3CCC3)n2)c1` (racemic) are 501 nM and 182 nM.
The like results for `COCC(=O)N1CCCC1c1nc(-c2cccc(C)c2)no1` (racemic) were, in that order, 30200 nM and 186 nM.
`O=C(c1ccco1)N1CSCC1c1nc(-c2cccc(Cl)c2)no1` (racemic): the half-inhibitory concentration (IC50) in test [2] is 1050 nM. Further, the inhibition constant (Ki) in test [1] is 195 nM.
Turning to `O=C(c1cccs1)N1CCCC1c1nc(-c2cccc(Cl)c2)no1` (racemic), in test [2], the half-maximal inhibitory concentration (IC50) was 30200 nM. Besides, in test [1], the affinity, expressed as Ki, was 195 nM.
On to `N#Cc1cccc(-n2nnc(C3CCCCN3C(=O)C3CCC3)n2)c1` (racemic), for which, in test [1], affinity was put at a Ki of 229 nM.
`O=C(c1cccs1)N1CCCC(c2nnn(-c3cccc(Cl)c3)n2)C1` (racemic) showed an inhibition constant (Ki) in test [1] of 316 nM.
For the compound `O=C(c1ccc(Br)o1)N1CCCCC1c1nnn(-c2cccc(F)c2)n1` (racemic), affinity in test [1] was put at a Ki of 457 nM. This Ki and that of the compound before are within 1.5-fold of each other.
Consider `Cc1cccc(-c2noc(C3CCCCN3C(=O)C3CCC3)n2)c1` (racemic), for which, in test [2], the half-maximal inhibitory concentration (IC50) was 490 nM. The compound further showed an inhibition constant (Ki) in test [1] of 126 nM.
On the same counts, the results for `Cc1cccc(-c2noc(C3CCCN3C(=O)c3ccc(C)s3)n2)c1` (racemic) are 1000 nM and 145 nM.
For the compound `Cc1cccc(-n2nnc(C3CCCCN3C(=O)C3CCC3)n2)c1` (racemic), in test [2], the IC50 is 224 nM. In test [1], this compound gave a Ki of 72.4 nM.
In the case of `O=C(C1CCCC1)N1CCCCC1c1nnn(-c2cccc(Cl)c2)n1` (racemic), the half-maximal inhibitory concentration (IC50) in test [2] was 295 nM. Besides, in test [1], the inhibition constant (Ki) is 87.1 nM.
On to `Cc1ccc(C(=O)N2CSCC2c2nc(-c3cccc(Cl)c3)no2)s1` (racemic), for which, in test [2], the IC50 is 759 nM. For the same compound, the Ki in test [1] is 83.2 nM.
For the compound `Cc1ccc(C(=O)N2CCCC2c2nc(-c3cccc(Cl)c3)no2)s1` (racemic), in test [2], the IC50 was 6610 nM. This compound showed a Ki in test [1] of 123 nM.
The like results for `Cc1ccc(C(=O)N2CCCC2c2nnn(-c3cccc(Cl)c3)n2)s1` (racemic) were, in that order, 251 nM and 89.1 nM.
In test [1], `Cc1cccc(-n2nnc(C3CCCCN3C(=O)C3CCCC3)n2)c1` (racemic) gave a Ki of 102 nM.
`Cc1ccc(C(=O)N2CCCC2c2nnn(-c3cccc(Cl)c3)n2)o1` (racemic) showed an inhibitory constant (Ki) in test [1] of 105 nM.
Regarding `O=C(c1ccco1)N1CCCCC1c1nnn(-c2cccc(Cl)c2)n1` (racemic), in test [1], the inhibition constant (Ki) was 126 nM.
Still for that read-out and setting: to `CC(C)C(=O)N1CCCCC1c1nnn(-c2cccc(Cl)c2)n1` (racemic) belongs 138 nM.
In the case of `O=C(C1CCC1)N1CCCCC1c1nnn(-c2cccc(Cl)c2)n1` (racemic), in test [2], the half-inhibitory concentration (IC50) is 339 nM. Moreover, the affinity in test [1] corresponds to a Ki of 77.6 nM.
As for `CN1CC(=O)N=C1NC(=O)Nc1cccc(Cl)c1` [FENOBAM ANHYDROUS], the Ki in test [3] is 6.76 nM. This counts as single-digit nanomolar.
